# Assay results from different studies.
# Protocols differ between the studies behind these lines.
# Target: Mitogen-activated protein kinase 1 (MAPK1, Homo sapiens, UniProt P28482)
SMILES,effect on,action,method,tested at,quantity,value
COc1cc(Nc2c(C#N)cnc3cc(OCCCN4CCN(C)CC4)c(OC)cc23)c(Cl)cc1Cl,cell-free assay,,,0.5 µM,remaining signal,93.7%
C[C@H](c1ccc(F)cc1)N(Cc1cccc(C(=O)O)c1)C(=O)c1cnc2ccccc2c1,cell-free assay,,competition with immobilised ligand,1 µM,remaining binding,99%
Cc1cnc(NC2CCOCC2)nc1-n1cnc(C(=O)NC(CN)c2cc(F)cc(Cl)c2)c1 (stereo not drawn),enzyme activity,inhibitor,radiometric,1 µM,remaining activity,2%
CC1=C(C#N)C(c2ccc3c(c2)c(NC(=O)c2ccccc2C)nn3C)C(C#N)=C(C)N1,cell-free assay,,competition with immobilised ligand,1 µM,remaining binding,80%
CSc1nc(C)c(-c2ccnc(Nc3ccc(N4CCOCC4)cc3)c2)[nH]1,enzyme activity,inhibitor,,10 µM,inhibition,5.3%
CCC(=O)N[C@H]1CC[C@@H](C(=O)N(C)c2ccc(-c3nc4ccccc4o3)cc2)C1,cell-free assay,,competition with immobilised ligand,1 µM,remaining binding,76%
O=C1NC(=O)c2cc(Nc3ccc(F)cc3)c(Nc3ccc(F)cc3)cc21,cell-free assay,,,0.5 µM,remaining signal,121%
CC/C(=N\NC(=O)NCc1cccc(O)c1)c1ccc(O)c(C)c1O,enzyme activity,inhibitor,,0.1 µM,inhibition,-10.1%
CN(C)C1CCN(CC#Cc2nn(C3CCCC3)c3nc(NCc4ccccc4)ncc23)C1 (stereo not drawn),enzyme activity,inhibitor,FRET,10 µM,inhibition,2%
CC(C)(C)c1nc2c(s1)c1nc(N)ncc1c1ccc(NS(=O)(=O)c3c(F)cccc3F)c(F)c12,enzyme activity,inhibitor,radiometric,1 µM,remaining activity,99%
COc1cc2ncnc(Nc3ccc(F)c(Cl)c3)c2cc1OCCCN1CCOCC1,cell-free assay,,,0.5 µM,remaining signal,103%
COc1cc(Nc2cnc(C#N)c(O[C@H](C)CN(C)C)n2)ncc1-c1cnn(C)c1,enzyme activity,inhibitor,radiometric,1 µM,remaining activity,101%
CCc1ccccc1C(=O)Nc1n[nH]c2c(C)c(F)c(C3C(C#N)=C(C)N(C)C(C)=C3C#N)cc12,cell-free assay,,competition with immobilised ligand,1 µM,remaining binding,86%
Oc1cccc(-c2nc(N3CCOCC3)c3oc4ncccc4c3n2)c1,enzyme activity,inhibitor,,10 µM,remaining activity,106%
Cc1cc(C)c(-n2ccn3nc(-c4cccnc4)cc23)cc1NC(=O)c1cc(C#N)cc(S(F)(F)(F)(F)F)c1,cell-free assay,,competition with immobilised ligand,0.1 µM,remaining binding,88.1%
O=C1Cc2c([nH]c3ccc(Br)cc23)-c2ccccc2N1,cell-free assay,,,0.5 µM,remaining signal,90.5%
CCN(CC)CCNC(=O)c1c(C)[nH]c(/C=C2\C(=O)Nc3ccc(F)cc32)c1C,enzyme activity,inhibitor,,0.3 µM,inhibition,-6%
Nc1nc(Nc2ccccc2)sc1C(=O)c1c(F)cccc1F,enzyme activity,inhibitor,,10 µM,remaining activity,68%
Cc1ccc(C(=O)NCc2ccsc2)cc1C#Cc1cn(C(C)C)c2ncnc(N)c12,enzyme activity,inhibitor,,1 µM,activity vs control,98%
Cc1cc(-n2nc(Cc3cc(F)cc(C(F)(F)F)c3)nc2C)ccc1C(N)=O,cell-free assay,,competition with immobilised ligand,1 µM,remaining binding,100%
Cc1ccc(NC(=O)c2ccc(C)c(C(F)(F)F)c2)cc1C#Cc1nn(C2CCC(O)CC2)c2ncnc(N)c12 (stereo not drawn),cell-free assay,,,10 µM,remaining signal,108%
COc1cc(/C=C/C(=O)CC(=O)/C=C/c2ccc(O)c(OC)c2)ccc1O,enzyme activity,inhibitor,,1 µM,activity vs control,75%
CCCOc1ccc(OC)c(F)c1C(=O)c1ccc(C(=O)N[C@@H]2CNC[C@H]2NC(=O)c2ccc3[nH]ncc3c2)cc1,enzyme activity,inhibitor,,10 µM,remaining activity,86%
COc1ccc2c(c1)O[C@H](c1ccc(OC)c(OC)c1)C[C@@H]2NC(=O)C1(c2ccc3c(c2)OC(F)(F)O3)CC1,cell-free assay,,competition with immobilised ligand,1 µM,remaining binding,99%
CN(c1ncccc1CNc1nc(Nc2ccc3c(c2)CC(=O)N3)ncc1C(F)(F)F)S(C)(=O)=O,enzyme activity,inhibitor,,1 µM,inhibition,88.1%
COc1cc2ncnc(Nc3ccc(Oc4ccccc4)c(C)c3C)c2cc1OC,enzyme activity,inhibitor,,1 µM,inhibition,-2%
Cc1ccc(Nc2nccc(N(C)c3ccc4c(C)n(C)nc4c3)n2)cc1S(N)(=O)=O,enzyme activity,inhibitor,,0.3 µM,inhibition,-1%
Cc1ccc(-n2nc(C(C)(C)C)cc2NC(=O)Nc2ccc(OCCN3CCOCC3)c3ccccc23)cc1,enzyme activity,inhibitor,,10 µM,inhibition,-10%
CC(C)(C)C(=O)c1sc(NC2CCCCC2)nc1N,enzyme activity,inhibitor,,10 µM,remaining activity,95%
CN([C@@H]1CCc2c(CC(=O)O)c3cc(S(C)(=O)=O)ccc3n2C1)S(=O)(=O)c1ccc(F)cc1,cell-free assay,,competition with immobilised ligand,1 µM,remaining binding,77%
COc1cc(Cl)c(C(=O)N[C@@H](CN[C@H]2CC[C@@H](N)CC2)Cc2ccc(C#N)cc2)cc1-c1ccc(CN[C@H](C)c2ccc(C)cc2)o1,enzyme activity,inhibitor,,1 µM,remaining activity,92%
Cc1ccc(NC(=O)c2ccc(CN3CCN(C)CC3)cc2)cc1Nc1nc(-c2cccnc2)cs1,cell-free assay,,,0.5 µM,remaining signal,91.6%
O=C(Nc1cnn(-c2csc(C(=O)NC3COC3)c2)c1)Nc1c(F)cccc1Cl,enzyme activity,inhibitor,,5 µM,remaining activity,85.9%
